RAD54 inh = inhibitors of human RAD54 branch migration | RAD54 Holliday junction branch migration, FAM/BHQ fluorescence | inhibition, % at 10.4 µM | AID 602329 | actives 0.14% (n = 360,000) | Q92698;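 active means mean normalized replicate activity at least 40 and at least half of replicates scoring 40 or more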;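 further: 0% = median of neutral control wells and 100% = median of positive control wells; inhibitors cause a drop in the FAM fluorescence signal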
PAX8 inh HTS = lowers PAX8-driven luciferase in RMG-I cells; RMG-I TPO-luciferase reporter, SteadyGlo, 24 h; AID 652154; actives 1.2% (n = 360,000); inhibition, % at 12.6 µM;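 active means mean replicate inhibition at least 60% with every replicate also reaching 60%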;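 further: luciferase light reporting Pax8 driven TPO promoter activity; plate controls were median of neutral control wells for no effect and mitoxantrone controls for full effect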
FN deposition inh = fibronectin deposition inhibition. actives 0.086% (n = 350,000). AH1F fibroblasts, Alexa488-fibronectin deposition fluorescence, overnight. AID 743247. inhibition, % at 12.6 µM;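 active means mean inhibition across replicates of 30% or more, regardless of how many single replicates reach that level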;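 further: positive control wells lacked labelled fibronectin entirely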
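Material – AH1F fibroblast monolayer, labelled fibronectin deposition · Reagent – labelled fibronectin 24 nM · Timing – 1 h adhesion, overnight exposure · Measured by – fluorescence at 485 nm excitation, 525 nm emission · Read-out – inhibition of fibronectin deposition signal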
RAD52 anneal inh = blocks human RAD52 DNA annealing. inhibition, % at 18.7 µM. P43351. actives 0.46% (n = 360,000). recombinant RAD52 DNA annealing, FRET fluorescence;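 active means every replicate showing at least 50% inhibition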
Target sequence (P43351 whole entry, looked up): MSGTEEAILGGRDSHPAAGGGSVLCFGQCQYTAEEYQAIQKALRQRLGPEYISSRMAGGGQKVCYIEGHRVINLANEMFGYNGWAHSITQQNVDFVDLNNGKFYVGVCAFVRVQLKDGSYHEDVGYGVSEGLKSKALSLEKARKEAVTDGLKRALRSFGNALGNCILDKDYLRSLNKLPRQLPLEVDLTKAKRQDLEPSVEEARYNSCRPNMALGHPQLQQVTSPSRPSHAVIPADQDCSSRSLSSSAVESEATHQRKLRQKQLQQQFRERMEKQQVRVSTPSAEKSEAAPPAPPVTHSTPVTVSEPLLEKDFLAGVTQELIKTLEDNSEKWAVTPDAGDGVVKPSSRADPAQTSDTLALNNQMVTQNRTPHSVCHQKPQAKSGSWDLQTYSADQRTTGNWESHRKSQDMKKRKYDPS
Active calls of the source: *; ? = inconclusive; . = not tested or not shown. An excerpt weighted towards active compounds, which were near 1.3% of everything screened.

SMILES | RAD54 inh | PAX8 inh HTS | FN deposition inh | RAD52 anneal inh
COC(=O)[C@]12CCCCC=C1N(Cc1ccccc1)C(=O)[C@H](CC(=O)N1CCN(C(=O)c3ccco3)CC1)C2 | . | 81* | . | -13
CO[C@@H]1CN(C)C(=O)c2cc(NC(=O)c3ccccc3F)ccc2OC[C@@H](C)N(C(C)=O)C[C@@H]1C | 4 | 21 | -3 | 2
COc1ccccc1-c1nnc(NC(=O)CCS(=O)(=O)c2ccc(F)cc2)o1 | 3 | 74* | 4 | -8
N#C[C@@H]1[C@@H](c2ccc(C3=CCCCC3)cc2)[C@H](CO)N1C(=O)c1cccc(F)c1 | -7 | -11 | 1 | -54
O=C(COC(=O)c1cccnc1Cl)Nc1ccc2c(c1)OCO2 | 2 | -17 | -7 | -17
COC(=O)[C@]1(Cc2ccccc2)N=C(c2ccc(OCCCO)cc2)O[C@@H]1c1ccccc1CN=[N+]=[N-] | 1 | 11 | . | -51
CN(C)S(=O)(=O)c1cccc(N=C2NN=C(c3ccccc3)CS2)c1 | . | 73* | -16 | -30
C[C@@H]1CN([C@@H](C)CO)C(=O)Cc2cc(NS(=O)(=O)c3ccccc3)ccc2O[C@@H]1CN(C)Cc1ccc(Cl)c(Cl)c1 | 1 | 31 | . | -15
C[C@H]1CN([C@@H](C)CO)C(=O)CCCn2nncc2CO[C@H]1CN(C)C(=O)Nc1ccc(-c2cccs2)cc1 | 9 | 66* | -5 | 10
COC(=O)c1ccc2nc(-c3ccc(C#N)cc3)c(Cc3cccc(Cl)c3)n2c1 | . | 9 | 14 | -43
O=C1O[C@H](c2ccccc2)[C@H](c2ccccc2)N2[C@H]1[C@@H](C(=O)N1CCCCCCC1)[C@]1(C(=O)Nc3ccccc31)[C@H]2c1ccccc1OCCO | -9 | 79* | . | -6
Cc1ccc(Sc2c(CO)c(-c3ccccc3)nn2C)cc1 | . | 66* | -15 | -3
CC(C)NC(=O)Nc1ccc2c(c1)CC(=O)N([C@H](C)CO)C[C@H](C)[C@H](CN(C)Cc1ccncc1)O2 | 1 | 18 | 1 | -8
C[C@@H]1CN([C@@H](C)CO)C(=O)c2c(c3ccccc3n2C)-c2ccccc2CO[C@H]1CN(C)C(=O)Nc1ccc2c(c1)OCO2 | 0 | 97* | -9 | 6
Cc1ccc(NC(=O)C(Nc2ccccc2)c2ccccc2)cc1 (centres undefined) | . | -9 | 3 | -14
C[C@@H]1CCCCO[C@@H](CN(C)Cc2ccc3c(c2)OCO3)[C@@H](C)CN([C@H](C)CO)C(=O)c2cc(NC(=O)Nc3ccc(F)cc3)ccc2O1 | 3 | 16 | . | 1
CSCCC(NS(=O)(=O)c1ccc2ccccc2c1)C(=O)OCC(=O)c1ccc(C(C)C)cc1 (centres undefined) | 6 | . | . | .
C=CC(=O)Nc1cccc(Oc2ccnc(Nc3ccc(N4CCN(C)CC4)cc3)n2)c1 | ? | 74* | . | 93*
C[C@@H]1CCCCO[C@@H](CN(C)S(=O)(=O)c2cccs2)[C@@H](C)CN([C@H](C)CO)C(=O)c2cc(NC(=O)Nc3ccc(C(F)(F)F)cc3)ccc2O1 | 0 | 14 | . | -10
C[C@H](CO)N1C[C@H](C)[C@@H](CN(C)S(C)(=O)=O)Oc2cc(-c3ccccc3F)ccc2S1(=O)=O | 3 | . | -1 | 1
CCOCC(=O)NC1CCc2cc(OC)c(OC)c(OC)c2-c2ccc(SC)c(=O)cc21 (centres undefined) | . | 86* | 11 | 1
C[C@@H]1CCCCO[C@H](CN(C)S(=O)(=O)c2ccccc2)[C@@H](C)CN([C@H](C)CO)C(=O)c2cc(NC(=O)Nc3ccc(C(F)(F)F)cc3)ccc2O1 | -2 | 46 | -2 | -5
COc1ccc(CCN2CCC(Nc3nc4ccccc4n3Cc3ccc(F)cc3)CC2)cc1 | 11 | 74* | -6 | -1
CS(=O)(=O)Nc1ccc2c(c1)[C@@H]1C[C@@H](CC(=O)NCc3ccc(-c4ccccc4)cc3)O[C@@H](CO)[C@@H]1O2 | -7 | 82* | -18 | .
Cc1ccc(C(=O)O/N=C(\N)c2ccccn2)c(Cl)c1 | 5 | 105* | 0 | 2
SMILES | RAD54 inh | PAX8 inh HTS | FN deposition inh | RAD52 anneal inh
COc1ccccc1CNc1nc(NCc2cnc(C)cn2)c2sccc2n1 | -2 | 1 | 35* | -8
O=C(Nc1cccc([N+](=O)[O-])c1)Nc1cccs1 | . | -32 | -7 | -9
O=C(c1ccccc1F)N1CCN(c2cccc(C(F)(F)F)c2)CC1 | 9 | . | -3 | .
Cc1ccc(S(=O)(=O)N(C)C[C@H]2Oc3ccc(NC(=O)Nc4ccc(C(F)(F)F)cc4)cc3CC(=O)N([C@H](C)CO)C[C@@H]2C)cc1 | 3 | 82* | -13 | 0
CCOc1ccc(S(=O)(=O)N2CCCC(C(=O)NCc3ccco3)C2)cc1 (centres undefined) | 4 | 9 | -8 | 3
COc1ccccc1NC(=O)N1CCCCN2[C@H](CO)[C@H](c3ccc(-c4cccc(C)c4)cc3)[C@H]2C1 | 2 | 104* | . | 17
C[C@H]1CN([C@@H](C)CO)C(=O)c2c(c3ccccc3n2C)-c2ccccc2CO[C@@H]1CN(C)C(=O)CCC(F)(F)F | 1 | 65* | -9 | 12
COC(=O)c1ccccc1NC(=O)CSc1[nH]c(=O)cc(C)c1C#N | . | -2 | 0 | -16
COc1cccc(-c2ccc3c(c2)[C@H]2[C@H](CCN2C(=O)Nc2ccccc2OC)[C@@H](CO)N3C)c1 | 11 | -3 | -31 | 27
CCOC(=O)[C@]12CCC=C1N(Cc1ccc(Cl)cc1Cl)C(=O)[C@H](CC(=O)N1CCN(C(=O)c3ccco3)CC1)C2 | . | 79* | -10 | -10
COc1cc(/C=N/NS(=O)(=O)c2ccc(C)cc2)ccc1OCc1cccc(C(=O)O)c1 | 13 | 91* | 2 | -25
COc1ccc(C2C(O)C(c3c[nH]c4ccccc34)=NN2C(=O)CCl)cc1 (centres undefined) | 1 | 117* | 2 | -83
O=C(CSCCc1ccccn1)Nc1cccnc1 | 10 | . | . | .
c1ccc(Nc2ccccn2)cc1 | -11 | -27 | 7 | .
CCOc1ccc(C(=O)C(CCC(CN(C)C)C(=O)c2ccc(OCC)cc2)CN(C)C)cc1 (centres undefined) | . | 112* | 12 | .
COc1ccc(S(=O)(=O)Nc2ccc3c(c2)C(=O)N([C@H](C)CO)C[C@@H](C)[C@H](CN(C)S(=O)(=O)c2ccc(C)cc2)OCCCC[C@@H](C)O3)cc1 | 1 | 67* | 6 | -41
CCCNC(=O)c1cc2c(c(-c3cccc(-c4cccc(F)c4)c3)n1)[C@@H](CCO)N([S@](=O)C(C)(C)C)C2 | 5 | 13 | 8 | 22
C[C@@H]1CN([C@H](C)CO)C(=O)c2cc(NC(=O)Nc3ccc(C(F)(F)F)cc3)ccc2O[C@@H](C)CCCCO[C@H]1CN(C)Cc1ccc2c(c1)OCO2 | 2 | 108* | -4 | 44
Cc1cccc(NS(=O)(=O)c2ccc3c(c2)NC(=O)CC(=O)N3)c1 | -7 | 10 | 2 | -1
C[C@@H]1CCCCO[C@H](CN(C)Cc2ccc3c(c2)OCO3)[C@H](C)CN([C@H](C)CO)C(=O)c2cc(NC(=O)Nc3ccc(F)cc3)ccc2O1 | -2 | 66* | . | 14
O=C(CCCc1ccccc1)Nc1cccc(C(=O)O)c1 | . | 33 | 33* | -21
